Test results: ChEMBL document CHEMBL4680297, “Design, synthesis, and evaluation of substrate - analogue inhibitors of Trypanosoma cruzi ribose 5-phosphate isomerase type B” (Bioorg Med Chem Lett, 2021)
pIC50, pKi: −log10 of the molar value. Activity calls are given as the source filed them. The rule behind the calls is not given here.

Legend:
[1] = tested on: Trypanosoma cruzi; test: Inhibition of Trypanosoma cruzi Ribose 5-phosphate isomerase type B assessed as residual activity at 0.5 mM using ribose 5-phosphate as substrate relative to control
Method in brief: (§1)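 TcRPI-B activity on R5P, measured by coupled enzyme assay (TcRPE-1 first coupling enzyme), with compound at 0.2, 0.5, 1.0 or 2.0 mM, as % of control activity. Mean of three independent determinations ± SEM.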

[2] = tested on: Trypanosoma cruzi; test: Inhibition of Trypanosoma cruzi RPE1 assessed as residual activity at 0.2 mM relative to control
Method in brief: (§2)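 TcRPE-1 (first enzyme of the coupled RPI assay) activity measured with compound at 0.2, 0.5, 1.0 or 2.0 mM, as % of uninhibited activity. Mean of three independent determinations ± SEM.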

[3] = tested on: Trypanosoma cruzi; test: Inhibition of Trypanosoma cruzi RPE1 assessed as residual activity at 0.5 mM relative to control; method in brief: as §2
[4] = tested on: Trypanosoma cruzi; test: Inhibition of Trypanosoma cruzi RPE1 assessed as residual activity at 1 mM relative to control; method in brief: as §2
[5] = tested on: Trypanosoma cruzi; test: Inhibition of Trypanosoma cruzi RPE1 assessed as residual activity at 2 mM relative to control; method in brief: as §2
[6] = tested on: NIH3T3; test: Cytotoxicity against mouse NIH/3T3 cells; type: cell-based
[7] = tested on: Trypanosoma cruzi; test: Trypanocidal activity against Trypanosoma cruzi trypomastigotes expressing beta galactosidase infected in NIH/3T3 cells assessed as parasite growth inhibition at up to 50 uM by reporter assay; details: dose microM <=50
[8] = tested on: Trypanosoma cruzi; test: Inhibition of Trypanosoma cruzi Ribose 5-phosphate isomerase type B assessed as residual activity at 0.2 mM using ribose 5-phosphate as substrate relative to control; method in brief: as §1
[9] = tested on: Trypanosoma cruzi; test: Inhibition of Trypanosoma cruzi Ribose 5-phosphate isomerase type B assessed as residual activity at 1 mM using ribose 5-phosphate as substrate relative to control; method in brief: as §1
[10] = tested on: Trypanosoma cruzi; test: Inhibition of Trypanosoma cruzi Ribose 5-phosphate isomerase type B assessed as residual activity at 2 mM using ribose 5-phosphate as substrate relative to control; method in brief: as §1
[11] = Competitive inhibition of Trypanosoma cruzi Ribose 5-phosphate isomerase type B using varying levels of ribose 5-phosphate as substrate by Dixon plot analysis
Method in brief: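 Coupled assay with TcRPE-1 as first coupling enzyme. Inhibitor at 0, 10, 20, 40, 60 and 80 μM, R5P at 0.4, 0.8 and 2 mM. Ki taken from the x-axis intersection of Dixon plots (1/V vs [inhibitor]). Inhibition type assigned from parallel [R5P]/V vs [inhibitor] lines (Cornish-Bowden). Mean of four independent experiments.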

[12] = tested on: Trypanosoma cruzi; test: Binding affinity to Trypanosoma cruzi Ribose 5-phosphate isomerase type B assessed as covalent bond formation between compound and protein Cys69 residue by trypsin digestion based LC-MS/MS analysis
Method in brief: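 TcRPI-B incubated intact with inhibitor for 30 min, then digested with trypsin to map cysteine modification.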

[13] = tested on: Trypanosoma cruzi; test: Trypanocidal activity against Trypanosoma cruzi trypomastigotes expressing beta galactosidase infected in NIH/3T3 cells assessed as parasite growth inhibition by reporter assay; type: functional, organism-based; details: NIH3T3
Method in brief: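 Tulahuen strain expressing β-galactosidase. Trypomastigotes added to NIH-3T3 fibroblasts together with compound, up to 50 μM, covering infection and intracellular amastigote growth. β-Galactosidase activity taken as parasite viability. IC50 from dose-response fits, in triplicate. Amphotericin B positive control.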

[14] = Inhibition of Trypanosoma cruzi Ribose 5-phosphate isomerase type B expressed in Escherichia coli BL21 codon plus (DE3) using ribose 5-phosphate as substrate
[15] = Competitive inhibition of recombinant poly-His-tagged Trypanosoma cruzi Ribose 5-phosphate isomerase type B expressed in Escherichia coli BL21 codon plus (DE3) using ribose 5-phosphate as substrate
Method in brief: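 Coupled spectrophotometric RPI assay, with T. cruzi ribulose 5-phosphate epimerase (TcRPE-1) as the first coupling enzyme. Inhibitor was tested at 0, 10, 20, 40, 60 and 80 μM, each at R5P 0.4, 0.8 and 2 mM. Ki came from Dixon plots (1/V vs [inhibitor]), as the X-axis intersection of the three lines. Inhibition type was assigned from [R5P]/V vs [inhibitor] plots (Cornish-Bowden). Mean of four independent experiments.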

Row | SMILES | Activity [1] [%] | Activity [2] [%] | Activity [3] [%] | Activity [4] [%] | Activity [5] [%] | Activity [6] | Activity [7] | Activity [8] [%] | Activity [9] [%] | Activity [10] [%] | pKi [11] | Activity [12] | pIC50 [13] | pKi [14] | pKi [15]
1 | O=C(CF)NCCOP(=O)(O)O | 2040 | 111 | 103 | 93.2 | 83.5 | Non-Toxic | inactive | – | – | – | – | – | – | – | –
2 | O=C(CI)NCCOP(=O)(O)O | 7.5 | 89.5 | 89.5 | 103 | 57.4 | Non-Toxic | – | 25.2 | 1.2 | 0 | 5.26 | Active | 4.76 | – | –
3 | C[C@@H]1[C@H](O)[C@@H](C)/C=C/C=C/C=C/C=C/C=C/C=C/C=C/[C@H](O[C@@H]2O[C@H](C)[C@@H](O)[C@H](N)[C@@H]2O)C[C@@H]2O[C@](O)(C[C@@H](O)C[C@@H](O)[C@H](O)CC[C@@H](O)C[C@@H](O)CC(=O)O[C@H]1C)C[C@H](O)[C@H]2C(=O)O [AMPHOTERICIN B] | – | – | – | – | – | – | – | – | – | – | – | – | 6.64 | – | –
4 | O=C(CCl)NCCOP(=O)(O)O | 105 | 100 | 103 | 95.5 | 82.6 | Non-Toxic | – | 107 | 98.5 | 83.7 | – | – | – | – | –
5 | O=C[C@H](O)[C@H](O)[C@H](O)[C@H](O)COP(=O)(O)O | – | – | – | – | – | – | – | – | – | – | – | – | – | 1.82 | –
6 | O=C(Cc1ccccc1)NCCOP(=O)(O)O | 97.4 | 100 | 91.9 | 87.4 | 85.9 | Non-Toxic | inactive | 98.1 | 95.3 | 89.2 | – | – | – | – | –
7 | O=C(NO)[C@H](O)[C@H](O)COP(=O)(O)O | – | – | – | – | – | – | – | – | – | – | – | – | – | – | 2.92
8 | O=C(CBr)NCCOP(=O)(O)O | 62.7 | 91.1 | 85.8 | 77.3 | 65.1 | Non-Toxic | inactive | 78.5 | 41.3 | 18.3 | – | – | – | – | –
